Paper PMC11831629 (The Journal of International Medical Research, 2025)
Bridge positions count the residues as written; N and C are the ends. Square brackets hold non-standard residues; d marks the D form. Peptide text beside a SMILES is read from it. * marks the point of attachment. X1 = CC[C@H](C)CCCCC(=O)*; Dab = NCC[C@H](N)C(=O)O

Key:
[1] = assay type: in vivo, human
Outline: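 Elderly ICU patients without prior renal failure, AKI, RRT or ECMO received iv test compound for more than 3 days. AKI was a creatinine rise of more than 50% from baseline. Trough and peak plasma levels were measured by HPLC-MS/MS after at least six doses. AUCss,24h and Css,avg were derived with first-order elimination equations. ROC analysis gave sensitivity and specificity for AKI prediction.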

[2] = multicenter study; cited from earlier work
[3] = ROC curve analysis, critically ill elderly patients, 28 AKI vs 30 non-AKI

CC[C@H](C)CCCCC(=O)N[C@@H](CCN)C(=O)N[C@H](C(=O)N[C@@H](CCN)C(=O)N[C@H]1CCNC(=O)[C@H]([C@@H](C)O)NC(=O)[C@H](CCN)NC(=O)[C@H](CCN)NC(=O)[C@H](CC(C)C)NC(=O)[C@@H](Cc2ccccc2)NC(=O)[C@H](CCN)NC1=O)[C@@H](C)O [polymyxin B] (X1-[Dab]T[Dab][Dab][Dab][dF]L[Dab][Dab]T; lactam 4-C)
area under the ROC curve of Css,avg for prediction of PB-AKI ([1]; 95% CI 0.579-0.847): 0.713 | area under the ROC curve of Cmin for prediction of PB-AKI ([1]; 95% CI 0.661-0.910): 0.786 | cutoff value for Cmin for predicting AKI [1, 3]: 2940 ng/mL | cutoff value for Css,avg for predicting AKI [1, 3]: 4140 ng/mL | sensitivity of Cmin cutoff for prediction of PB-AKI ([1]; cutoff 2.94 mg/L): 78.57% | specificity of Cmin cutoff for prediction of PB-AKI ([1]; cutoff 2.94 mg/L): 80.00% | sensitivity of Css,avg cutoff for prediction of PB-AKI ([1]; cutoff 4.14 mg/L): 82.14 | specificity of Css,avg cutoff for prediction of PB-AKI ([1]; cutoff 4.14 mg/L): 53.33% | mortality rate of patients with PB-associated AKI higher than that of patients without AKI [2]: 17%
